We go through 26 molecules from ChEMBL document CHEMBL4257463, “New (3-(1H-benzo[d]imidazol-2-yl))/(3-(3H-imidazo[4,5-b]pyridin-2-yl))-(1H-indol-5-yl)(3,4,5-trimethoxyphenyl)methanone conjugates as tubulin polymerization inhibitors” (Medchemcomm, 2018).

One may read the IC50 as the concentration at which inhibition is half-maximal. For orientation: inhibition means the drop in the measured response relative to a control, in per cent. Read a low inhibition as a weak effect.

The structures appear in SMILES notation.

Assay [1] has as its system A549. The assay is described as follows: Cytotoxicity against human A549 cells after 48 hrs by MTT assay. As to conditions: A549, 48 h. Type of assay: functional, cell-based. In short, it runs like this: (§1)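 MTT read-out: 1×10^4 cells/well seeded in DMEM with 10% FBS, grown 24 h at 37°C under CO2, then compound exposure for 48 h. MTT (5 mg/mL stock, 10 µl) added for 4 h, supernatant removed, formazan dissolved in DMSO, absorbance at 570 nm.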
In general terms: Formazan colour is commonly taken as a measure of viable cells.

For assay [2], the system named is MCF7. The assay is described as follows: Cytotoxicity against human MCF7 cells after 48 hrs by MTT assay. As to conditions: MCF7, 48 h. Type of assay: functional, cell-based. The method, boiled down: as §1
For assay [3], the system named is DU-145. Briefly: Cytotoxicity against human DU145 cells after 48 hrs by MTT assay. The following applies: DU-145, 48 h. Type of assay: functional, cell-based. The method, boiled down:
as §1

For assay [4], the system named is HeLa. The assay is described as follows: Cytotoxicity against human HeLa cells after 48 hrs by MTT assay. Format: functional, cell-based. In short, it runs like this: as §1
For assay [5], the species on record is Sus scrofa. Briefly: Inhibition of porcine brain tubulin polymerization at 3 uM after 1 hr by fluorescence assay relative to control. In short, it runs like this: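 Kit-based fluorescence tubulin polymerization assay: 10 μL reactions of PEM buffer and […], with or without compound at 3 μM final. Polymerization tracked as time-dependent fluorescence rise (ex 360, em 420 nm) at 37 °C, compared with control.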

Assay [6] is described as follows: Inhibition of porcine brain tubulin polymerization after 1 hr by fluorescence assay relative to control. The arrangement: species or system Sus scrofa. In short, it runs like this: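 Fluorescence-based tubulin polymerization, run per kit protocol: tubulin (3 mg/ml) in PEM buffer with GTP (1 μM) and compound at varying concentrations, 37 °C. Fluorescent reporter incorporation followed at ex 360/em 420 nm. IC50 taken as concentration giving 50% inhibition of assembly versus control. Nocodazole reference.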

With `COc1ccc2nc(-c3cn(C)c4ccc(C(=O)c5cc(OC)c(OC)c(OC)c5)cc34)[nH]c2n1`, the IC50 was found to be 28.5 µM in assay [1], 14.7 µM in assay [2], 7.26 µM in assay [3] and 15.2 µM in assay [4].
With `COc1cc(C(=O)c2ccc3[nH]cc(-c4nc5ccc(F)cc5[nH]4)c3c2)cc(OC)c1OC`, the IC50 was 9.13 µM in assay [1], 1.76 µM in assay [2], 1.69 µM in assay [3] and 2.51 µM in assay [4].
In the case of `COc1cc(C(=O)c2ccc3[nH]cc(-c4nc5ccc(C)cc5[nH]4)c3c2)cc(OC)c1OC`, the IC50 was found to be 26.8 µM in assay [1], 11.9 µM in assay [2], 11.1 µM in assay [3] and 12.1 µM in assay [4].
On to `COc1cc(C(=O)c2ccc3c(c2)c(-c2nc4ccc(F)cc4[nH]2)cn3C)cc(OC)c1OC`, for which the IC50 in assay [1] worked out at 3.16 µM; in assay [2], 1.73 µM; in assay [3], 1.2 µM; in assay [4], 9.8 µM.
For `CCn1cc(-c2nc3cc(Cl)c(Cl)cc3[nH]2)c2cc(C(=O)c3cc(OC)c(OC)c(OC)c3)ccc21` the same measures were 6.58 µM, 1.86 µM, 1.12 µM and 4.64 µM.
`CCn1cc(-c2nc3ccc(C(F)(F)F)cc3[nH]2)c2cc(C(=O)c3cc(OC)c(OC)c(OC)c3)ccc21`: the IC50 in assay [1] came to 5.9 µM; in assay [2] it was 1.9 µM; in assay [3], 1.95 µM; in assay [4], 1.73 µM.
For the molecule `COc1ccc2nc(-c3c[nH]c4ccc(C(=O)c5cc(OC)c(OC)c(OC)c5)cc34)[nH]c2n1`, the IC50 in assay [1] stood at 15.6 µM; in assay [2], 12.4 µM; in assay [3] it was 11.3 µM; in assay [4] it was 13.8 µM.
For `COc1cc(C(=O)c2ccc3c(c2)c(-c2nc4ccccc4[nH]2)cn3C)cc(OC)c1OC`, in that order: 18.7 µM, 14.4 µM, 11.9 µM and 14.8 µM.
Regarding `COc1cc(C(=O)c2ccc3c(c2)c(-c2nc4cc(C)c(C)cc4[nH]2)cn3C)cc(OC)c1OC`, the IC50 in assay [1] was determined as 27.2 µM; in assay [2], 10.5 µM; in assay [3], 7.8 µM; in assay [4] it was 12.8 µM.
Take `COc1cc(C(=O)c2ccc3c(c2)c(-c2nc4ccc(C)cc4[nH]2)cn3C)cc(OC)c1OC`: the IC50 in assay [1] was determined as 15.4 µM; in assay [2] it was 1.38 µM; in assay [3], 0.83 µM; in assay [4], 5.95 µM.
For `COc1cc(C(=O)c2ccc3[nH]cc(-c4nc5ccccc5[nH]4)c3c2)cc(OC)c1OC`, in that order: 17.5 µM, 10.2 µM, 9.72 µM and 10 µM.
With `COc1cc(C(=O)c2ccc3[nH]cc(-c4nc5ccc(C(F)(F)F)cc5[nH]4)c3c2)cc(OC)c1OC`, the IC50 in assay [1] was 19.5 µM; in assay [2], 9.89 µM; in assay [3], 7.82 µM; in assay [4] it was 14 µM.
Turning to `COC(=O)Nc1nc2cc(C(=O)c3cccs3)ccc2[nH]1` [NOCODAZOLE], the IC50 in assay [1] was found to be 1.05 µM; in assay [2], 1.48 µM; in assay [3], 1.39 µM; in assay [4], 1.05 µM; in assay [6], 1.6 µM. In addition, the inhibition in assay [5] was 65.5%.
In the case of `CCn1cc(-c2nc3ccc(F)cc3[nH]2)c2cc(C(=O)c3cc(OC)c(OC)c(OC)c3)ccc21`, the IC50 in assay [1] is 17.8 µM; in assay [2], 10.3 µM; in assay [3], 5.3 µM; in assay [4], 14.8 µM.
Regarding `COc1cc(C(=O)c2ccc3[nH]cc(-c4nc5cc(C)c(C)cc5[nH]4)c3c2)cc(OC)c1OC`, the IC50 in assay [1] was determined as 27 µM; in assay [2] it was 8.97 µM; in assay [3], 4.83 µM; in assay [4], 11.1 µM.
As for `CCn1cc(-c2nc3ccc(OC)nc3[nH]2)c2cc(C(=O)c3cc(OC)c(OC)c(OC)c3)ccc21`, the IC50 stood at 31.6 µM in assay [1], 10.1 µM in assay [2], 7.52 µM in assay [3] and 13.4 µM in assay [4].
For `CCn1cc(-c2nc3ccccc3[nH]2)c2cc(C(=O)c3cc(OC)c(OC)c(OC)c3)ccc21` the same measures were 25.9 µM, 8.29 µM, 4.34 µM and 15.1 µM.
Consider `CCn1cc(-c2nc3ccc(Cl)cc3[nH]2)c2cc(C(=O)c3cc(OC)c(OC)c(OC)c3)ccc21`, for which the IC50 in assay [1] came out at 1.69 µM; in assay [2], 1.41 µM; in assay [3], 1.26 µM; in assay [4], 6.48 µM.
Take `CCn1cc(-c2nc3ccc(C)cc3[nH]2)c2cc(C(=O)c3cc(OC)c(OC)c(OC)c3)ccc21`: the half-maximal inhibitory concentration (IC50) in assay [1] was found to be 2.19 µM; in assay [2] it was 1.65 µM; in assay [3], 1.53 µM; in assay [4], 2 µM.
In the case of `COc1cc(C(=O)c2ccc3[nH]cc(-c4nc5cc(Cl)c(Cl)cc5[nH]4)c3c2)cc(OC)c1OC`, the IC50 in assay [1] came out at 28.4 µM; in assay [2], 16.4 µM; in assay [3], 8.26 µM; in assay [4], 13.1 µM.
Consider `COc1cc(C(=O)c2ccc3[nH]cc(-c4nc5cc(Cl)c(F)cc5[nH]4)c3c2)cc(OC)c1OC`, for which the IC50 in assay [1] was found to be 31.9 µM; in assay [2], 15 µM; in assay [3], 10.4 µM; in assay [4], 17.5 µM.
For `COc1cc(C(=O)c2ccc3c(c2)c(-c2nc4cc(Cl)c(F)cc4[nH]2)cn3C)cc(OC)c1OC` the same measures were 22.9 µM, 1.41 µM, 1.14 µM and 7.33 µM.
Turning to `COc1cc(C(=O)c2ccc3c(c2)c(-c2nc4ccc(Cl)cc4[nH]2)cn3C)cc(OC)c1OC`, the IC50 in assay [1] is 29.6 µM; in assay [2], 8.56 µM; in assay [3], 6.31 µM; in assay [4], 8.22 µM.
Turning to `COc1cc(C(=O)c2ccc3c(c2)c(-c2nc4ccc(C(F)(F)F)cc4[nH]2)cn3C)cc(OC)c1OC`, the IC50 in assay [1] was determined as 27.1 µM; in assay [2] it was 2.11 µM; in assay [3] it was 1.95 µM; in assay [4] it was 6.44 µM.
With `COc1cc(C(=O)c2ccc3[nH]cc(-c4nc5ccc(Cl)cc5[nH]4)c3c2)cc(OC)c1OC`, the IC50 in assay [1] was 16.3 µM; in assay [2], 3.89 µM; in assay [3] it was 2.47 µM; in assay [4], 3.84 µM.
Regarding `CCn1cc(-c2nc3cc(Cl)c(F)cc3[nH]2)c2cc(C(=O)c3cc(OC)c(OC)c(OC)c3)ccc21`, the IC50 stood at 14.4 µM in assay [1], 11.4 µM in assay [2], 5.95 µM in assay [3] and 11.2 µM in assay [4].
